Reference: ChEMBL document CHEMBL3232837, “Synthesis and evaluation of new Hsp90 inhibitors based on a 1,4,5-trisubstituted 1,2,3-triazole scaffold” (J Med Chem, 2014)
Activity calls are given as the source filed them. No cut-off for these calls is given here.

Columns and labels:
[1] = test system: Mus musculus; assay: (§1) In vivo inhibition of HSP90 in human GTL16 cells overexpressing c-Met xenografted in CD-1 nude mouse assessed as downregulation of AKT protein expression at 50 mg/kg, ip administered as q5d/week for 2 weeks starting 3 days after tumor injection measured at 6 hrs post last dose by Western blot analysis; format: functional, organism-based; parameters: dose 50 mg/kg
[2] = test system: GTL 16; assay: Antitumor activity against human GTL16 cells overexpressing c-Met xenografted in CD-1 nude mouse assessed as tumor growth inhibition at 50 mg/kg, ip administered as q5d/week for 2 weeks starting 3 days after tumor injection measured on day 5 post last dose relative to vehicle-treated control; format: functional, organism-based; parameters: dose 50 mg/kg
Procedure, shortened: (§2)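 Female athymic nude mice, 5-6 weeks old; 5 × 10^6 exponentially growing tumor cells inoculated s.c. in right flank. Treatment i.p. from day 3 after tumor injection. Tumor volume measured biweekly as d²·D/2. TVI% = 100 − (mean TV treated/mean TV control × 100), evaluated 5 days after last treatment; Mann-Whitney test vs vehicle group.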

[3] = test system: Mus musculus; assay: as §1, with “c-Met” for “AKT”; format: functional, organism-based; parameters: dose 50 mg/kg
[4] = Toxicity in ip dosed CD-1 nude mouse xenografted with GTL16 cells overexpressing c-Met administered as q5d/week for 2 weeks starting 3 days after tumor injection measured on day 5 post last dose; format: organism-based; conditions: in vivo
Procedure, shortened: (§3)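 Female athymic nude mice, 5–6 weeks old, implanted s.c. in the right flank with 5 × 10^6 exponentially growing tumour cells and given i.p. doses (mg/10 mL/kg) over 2 weeks starting 3 days after implantation. Toxicity endpoints were maximum body weight loss, BWL% = 100 − [(mean BW day x / mean BW day 1) × 100], and deaths occurring before the first control death.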

[5] = test system: Mus musculus; assay: as §1, with “A431” for “GTL16”, “EGFR” for “c-Met”, “EGFR” for “AKT”, “2” for “6”; format: functional, organism-based; parameters: dose 50 mg/kg; conditions: A-431
[6] = Metabolic stability in human plasma assessed as compound remaining at 5 uM measured at 120 mins by LC/MS analysis; format: ADME, cell-free
Procedure, shortened: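 Compound added to human plasma at 5 µM final and incubated at 37 °C for up to 120 min. Samples quenched in two volumes of chilled acetonitrile and centrifuged at 4 °C. Remaining compound quantified by LC/MS.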

[7] = test system: NCI-H460; assay: Cell cycle arrest in human NCI-H460 cells assessed as accumulation at G2/M phase at 2 times IC50 after 24 to 72 hrs by propidium iodide staining-based FACS flow cytometric analysis; format: functional
[8] = test system: Mus musculus; assay: (§4) In vivo inhibition of HSP90 in human A431 cells overexpressing EGFR xenografted in CD-1 nude mouse assessed as downregulation of AKT protein expression at 50 mg/kg, ip administered as q5d/week for 2 weeks starting 3 days after tumor injection measured at 2 hrs post last dose by Western blot analysis; format: functional, organism-based; parameters: dose 50 mg/kg; conditions: A-431
[9] = test system: A-431; assay: Antitumor activity against human A431 cells overexpressing EGFR xenografted in CD-1 nude mouse assessed as tumor growth inhibition at 50 mg/kg, ip administered as q5d/week for 2 weeks starting 3 days after tumor injection measured on day 5 post last dose relative to vehicle-treated control; format: functional, organism-based; parameters: dose 50 mg/kg; procedure, shortened: as §2
[10] = test system: Mus musculus; assay: In vivo inhibition of HSP90 in human GTL16 cells overexpressing c-Met xenografted in CD-1 nude mouse assessed as induction of HSP70 protein expression at 50 mg/kg, ip administered as q5d/week for 2 weeks starting 3 days after tumor injection measured at 6 hrs post last dose by Western blot analysis; format: functional, organism-based; parameters: dose 50 mg/kg
[11] = test system: NCI-H460; assay: Induction of apoptosis in human NCI-H460 cells assessed as cell with hypodiploid DNA content at 2 times IC50 after 24 to 72 hrs by propidium iodide staining-based FACS flow cytometric analysis; format: functional
[12] = test system: Mus musculus; assay: In vivo inhibition of HSP90 in human A431 cells overexpressing EGFR xenografted in CD-1 nude mouse assessed as induction of HSP70 protein expression at 50 mg/kg, ip administered as q5d/week for 2 weeks starting 3 days after tumor injection measured at 2 hrs post last dose by Western blot analysis; format: functional, organism-based; parameters: dose 50 mg/kg; conditions: A-431
[13] = test system: Mus musculus; assay: as §1, with “CDK4” for “AKT”; format: functional, organism-based; parameters: dose 50 mg/kg
[14] = Toxicity in ip dosed CD-1 nude mouse xenografted with human A431 cells overexpressing EGFR administered as q5d/week for 2 weeks starting 3 days after tumor injection measured on day 5 post last dose; format: organism-based, A-431; conditions: in vivo; procedure, shortened: as §3
[15] = test system: Mus musculus; assay: as §4, with “CDK4” for “AKT”; format: functional, organism-based; parameters: dose 50 mg/kg; conditions: A-431
[16] = target: T1, Polyamine deacetylase HDAC10 (Homo sapiens, UniProt Q969S8); assay: Inhibition of human HDAC-10 using RHKK(Ac) as substrate by fluorescence assay
T1 sequence (Q969S8 whole entry): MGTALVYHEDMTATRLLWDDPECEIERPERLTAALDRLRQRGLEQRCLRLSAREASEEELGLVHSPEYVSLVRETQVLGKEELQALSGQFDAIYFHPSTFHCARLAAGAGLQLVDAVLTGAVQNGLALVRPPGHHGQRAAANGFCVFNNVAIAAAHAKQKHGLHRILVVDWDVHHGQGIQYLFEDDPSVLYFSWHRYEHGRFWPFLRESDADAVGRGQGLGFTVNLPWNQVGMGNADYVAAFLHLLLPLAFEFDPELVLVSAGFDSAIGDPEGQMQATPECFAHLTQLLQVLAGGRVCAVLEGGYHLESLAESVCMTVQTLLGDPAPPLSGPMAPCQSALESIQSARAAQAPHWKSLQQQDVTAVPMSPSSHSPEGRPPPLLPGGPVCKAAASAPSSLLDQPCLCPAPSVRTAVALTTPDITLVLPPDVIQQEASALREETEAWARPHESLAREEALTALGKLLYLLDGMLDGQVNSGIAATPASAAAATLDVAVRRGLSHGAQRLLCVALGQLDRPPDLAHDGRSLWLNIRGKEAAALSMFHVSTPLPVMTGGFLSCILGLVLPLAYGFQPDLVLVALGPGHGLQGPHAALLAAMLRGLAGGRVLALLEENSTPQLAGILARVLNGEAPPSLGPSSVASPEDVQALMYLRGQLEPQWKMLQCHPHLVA

[17] = target: T2, Protein deacetylase HDAC6 (Homo sapiens, UniProt Q9UBN7); assay: Inhibition of human HDAC-6 using RHKK(Ac) as substrate by fluorescence assay
T2 sequence (Q9UBN7 whole entry): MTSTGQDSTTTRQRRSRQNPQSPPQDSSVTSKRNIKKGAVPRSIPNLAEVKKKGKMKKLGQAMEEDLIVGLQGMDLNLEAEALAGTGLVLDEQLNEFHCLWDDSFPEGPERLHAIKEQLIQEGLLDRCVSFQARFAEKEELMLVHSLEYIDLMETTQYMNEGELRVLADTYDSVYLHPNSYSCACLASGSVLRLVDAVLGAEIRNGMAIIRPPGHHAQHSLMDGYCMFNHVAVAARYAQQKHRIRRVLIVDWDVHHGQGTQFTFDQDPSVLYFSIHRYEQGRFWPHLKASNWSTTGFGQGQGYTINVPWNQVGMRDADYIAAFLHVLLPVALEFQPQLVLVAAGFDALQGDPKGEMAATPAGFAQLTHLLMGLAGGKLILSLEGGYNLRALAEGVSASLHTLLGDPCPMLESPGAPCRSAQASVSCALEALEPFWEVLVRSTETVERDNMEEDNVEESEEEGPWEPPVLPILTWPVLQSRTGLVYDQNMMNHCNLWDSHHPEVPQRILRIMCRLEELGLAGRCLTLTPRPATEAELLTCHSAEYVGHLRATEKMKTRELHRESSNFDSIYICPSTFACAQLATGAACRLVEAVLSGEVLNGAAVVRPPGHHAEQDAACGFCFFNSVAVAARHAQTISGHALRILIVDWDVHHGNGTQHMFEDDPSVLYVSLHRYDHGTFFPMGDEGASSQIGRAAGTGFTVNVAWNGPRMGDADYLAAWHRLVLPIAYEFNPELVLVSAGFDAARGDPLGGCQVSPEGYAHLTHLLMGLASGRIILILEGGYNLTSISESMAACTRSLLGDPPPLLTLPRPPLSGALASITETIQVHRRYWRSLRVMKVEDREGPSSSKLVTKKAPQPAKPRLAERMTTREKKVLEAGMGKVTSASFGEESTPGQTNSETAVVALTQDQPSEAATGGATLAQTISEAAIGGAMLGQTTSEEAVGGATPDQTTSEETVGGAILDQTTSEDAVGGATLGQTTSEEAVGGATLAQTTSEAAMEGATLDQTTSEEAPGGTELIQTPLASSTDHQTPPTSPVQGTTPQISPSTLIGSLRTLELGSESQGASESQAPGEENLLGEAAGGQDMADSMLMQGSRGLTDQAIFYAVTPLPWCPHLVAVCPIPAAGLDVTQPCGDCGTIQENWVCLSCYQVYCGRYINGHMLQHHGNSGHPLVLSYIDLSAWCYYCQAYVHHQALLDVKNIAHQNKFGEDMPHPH

[18] = target: Histone deacetylase 1 (Homo sapiens, UniProt Q13547); assay: Inhibition of human HDAC-1 using RHKK(Ac) as substrate by fluorescence assay
Histone deacetylase 1, sequence (Q13547 whole entry): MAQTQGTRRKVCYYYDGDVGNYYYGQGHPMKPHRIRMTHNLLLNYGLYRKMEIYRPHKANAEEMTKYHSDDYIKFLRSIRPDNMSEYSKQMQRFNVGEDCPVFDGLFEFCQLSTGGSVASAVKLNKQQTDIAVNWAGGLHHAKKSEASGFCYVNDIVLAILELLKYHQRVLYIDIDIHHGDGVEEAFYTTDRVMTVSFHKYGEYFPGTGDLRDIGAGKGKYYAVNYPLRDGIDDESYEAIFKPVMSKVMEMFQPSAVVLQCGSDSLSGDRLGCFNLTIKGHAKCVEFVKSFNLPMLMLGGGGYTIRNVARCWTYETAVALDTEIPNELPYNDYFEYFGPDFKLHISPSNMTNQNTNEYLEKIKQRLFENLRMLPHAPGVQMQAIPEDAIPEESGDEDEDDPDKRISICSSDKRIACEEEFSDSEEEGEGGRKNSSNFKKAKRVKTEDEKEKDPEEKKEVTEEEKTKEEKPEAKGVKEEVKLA

[19] = test system: NCI-H460; assay: Cytotoxicity against human NCI-H460 cells assessed as growth inhibition after 72 hrs by SRB assay; format: functional, cell-based; conditions: NCI-H460, 72 h
Procedure, shortened: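 NCI-H460 cells grown in RPMI-1640 with 10% heat-inactivated FBS, seeded at about 10% confluence and allowed 24 h recovery. Exposed to graded drug concentrations or solvent for 72 h. Surviving fraction measured by sulforhodamine B. IC50 is the concentration giving a 50% drop in cell number vs vehicle, from dose-response curve fitting; mean of n=4 with SD.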

[20] = target: Histone deacetylase 4 (Homo sapiens, UniProt P56524); assay: Inhibition of human HDAC-4 using RHKK(Ac) as substrate by fluorescence assay
Histone deacetylase 4, sequence (P56524 whole entry): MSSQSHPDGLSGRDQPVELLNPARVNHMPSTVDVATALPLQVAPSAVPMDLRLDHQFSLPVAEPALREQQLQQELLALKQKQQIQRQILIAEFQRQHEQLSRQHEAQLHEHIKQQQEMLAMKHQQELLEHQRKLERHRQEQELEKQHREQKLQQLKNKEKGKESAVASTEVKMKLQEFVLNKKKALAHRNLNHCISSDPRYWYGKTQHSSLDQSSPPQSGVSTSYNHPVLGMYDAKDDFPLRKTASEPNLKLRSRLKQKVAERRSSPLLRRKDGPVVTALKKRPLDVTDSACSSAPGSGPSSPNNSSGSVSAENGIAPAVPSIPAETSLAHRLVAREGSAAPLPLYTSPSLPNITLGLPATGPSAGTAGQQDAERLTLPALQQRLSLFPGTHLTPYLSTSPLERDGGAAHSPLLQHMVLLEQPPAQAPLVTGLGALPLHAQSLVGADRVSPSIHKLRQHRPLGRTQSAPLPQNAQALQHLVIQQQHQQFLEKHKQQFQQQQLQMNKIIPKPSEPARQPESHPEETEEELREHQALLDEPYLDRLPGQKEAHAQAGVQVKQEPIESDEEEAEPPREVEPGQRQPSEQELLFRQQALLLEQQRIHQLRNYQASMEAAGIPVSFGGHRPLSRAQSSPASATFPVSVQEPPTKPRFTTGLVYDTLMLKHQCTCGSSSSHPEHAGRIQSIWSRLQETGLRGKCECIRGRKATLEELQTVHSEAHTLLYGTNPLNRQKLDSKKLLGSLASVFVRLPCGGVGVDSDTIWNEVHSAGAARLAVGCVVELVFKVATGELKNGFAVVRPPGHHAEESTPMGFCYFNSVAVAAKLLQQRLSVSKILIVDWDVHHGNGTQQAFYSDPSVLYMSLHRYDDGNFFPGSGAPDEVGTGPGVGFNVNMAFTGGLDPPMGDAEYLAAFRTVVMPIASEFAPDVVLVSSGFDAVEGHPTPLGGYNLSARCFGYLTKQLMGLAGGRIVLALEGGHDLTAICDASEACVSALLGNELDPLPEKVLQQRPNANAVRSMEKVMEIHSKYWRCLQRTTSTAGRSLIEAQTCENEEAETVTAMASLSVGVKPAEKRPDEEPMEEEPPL

[21] = target: Histone deacetylase 5 (Homo sapiens, UniProt Q9UQL6); assay: Inhibition of human HDAC-5 using RHKK(Ac) as substrate by fluorescence assay
[22] = target: T3, Histone deacetylase 11 (Homo sapiens, UniProt Q96DB2); assay: Inhibition of human HDAC-11 using RHKK(Ac) as substrate by fluorescence assay
T3 sequence (Q96DB2 whole entry): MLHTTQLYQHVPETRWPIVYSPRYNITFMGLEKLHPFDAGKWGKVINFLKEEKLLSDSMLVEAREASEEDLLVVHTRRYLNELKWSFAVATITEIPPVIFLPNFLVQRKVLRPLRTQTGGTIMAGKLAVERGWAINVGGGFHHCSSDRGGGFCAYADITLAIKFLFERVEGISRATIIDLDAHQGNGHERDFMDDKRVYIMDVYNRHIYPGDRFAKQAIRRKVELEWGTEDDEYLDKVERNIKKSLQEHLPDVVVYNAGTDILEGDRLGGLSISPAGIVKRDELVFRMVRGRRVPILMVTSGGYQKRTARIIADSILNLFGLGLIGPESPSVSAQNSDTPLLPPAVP

[23] = target: Histone deacetylase 3/Nuclear receptor corepressor 2 (HDAC3/NCoR2) (Homo sapiens, UniProt O15379); assay: Inhibition of human HDAC-3/NCOR2 using RHKK(Ac) as substrate by fluorescence assay; format: protein-complex assay
Histone deacetylase 3/Nuclear receptor corepressor 2 (HDAC3/NCoR2), sequence (O15379 whole entry): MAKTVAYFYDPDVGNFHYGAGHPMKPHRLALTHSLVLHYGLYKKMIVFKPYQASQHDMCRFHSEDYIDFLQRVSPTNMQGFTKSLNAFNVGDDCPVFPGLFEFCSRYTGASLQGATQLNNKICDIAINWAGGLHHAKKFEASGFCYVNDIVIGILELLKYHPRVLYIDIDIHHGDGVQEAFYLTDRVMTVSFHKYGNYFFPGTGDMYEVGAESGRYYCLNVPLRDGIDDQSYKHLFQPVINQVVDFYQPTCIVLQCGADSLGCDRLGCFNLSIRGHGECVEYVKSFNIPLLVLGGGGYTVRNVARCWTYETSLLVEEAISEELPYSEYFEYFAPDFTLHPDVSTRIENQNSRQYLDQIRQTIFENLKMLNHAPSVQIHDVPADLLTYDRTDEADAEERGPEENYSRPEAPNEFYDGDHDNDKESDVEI
Histone deacetylase 3/Nuclear receptor corepressor 2 (HDAC3/NCoR2), sequence (Q9Y618 whole entry, further chain): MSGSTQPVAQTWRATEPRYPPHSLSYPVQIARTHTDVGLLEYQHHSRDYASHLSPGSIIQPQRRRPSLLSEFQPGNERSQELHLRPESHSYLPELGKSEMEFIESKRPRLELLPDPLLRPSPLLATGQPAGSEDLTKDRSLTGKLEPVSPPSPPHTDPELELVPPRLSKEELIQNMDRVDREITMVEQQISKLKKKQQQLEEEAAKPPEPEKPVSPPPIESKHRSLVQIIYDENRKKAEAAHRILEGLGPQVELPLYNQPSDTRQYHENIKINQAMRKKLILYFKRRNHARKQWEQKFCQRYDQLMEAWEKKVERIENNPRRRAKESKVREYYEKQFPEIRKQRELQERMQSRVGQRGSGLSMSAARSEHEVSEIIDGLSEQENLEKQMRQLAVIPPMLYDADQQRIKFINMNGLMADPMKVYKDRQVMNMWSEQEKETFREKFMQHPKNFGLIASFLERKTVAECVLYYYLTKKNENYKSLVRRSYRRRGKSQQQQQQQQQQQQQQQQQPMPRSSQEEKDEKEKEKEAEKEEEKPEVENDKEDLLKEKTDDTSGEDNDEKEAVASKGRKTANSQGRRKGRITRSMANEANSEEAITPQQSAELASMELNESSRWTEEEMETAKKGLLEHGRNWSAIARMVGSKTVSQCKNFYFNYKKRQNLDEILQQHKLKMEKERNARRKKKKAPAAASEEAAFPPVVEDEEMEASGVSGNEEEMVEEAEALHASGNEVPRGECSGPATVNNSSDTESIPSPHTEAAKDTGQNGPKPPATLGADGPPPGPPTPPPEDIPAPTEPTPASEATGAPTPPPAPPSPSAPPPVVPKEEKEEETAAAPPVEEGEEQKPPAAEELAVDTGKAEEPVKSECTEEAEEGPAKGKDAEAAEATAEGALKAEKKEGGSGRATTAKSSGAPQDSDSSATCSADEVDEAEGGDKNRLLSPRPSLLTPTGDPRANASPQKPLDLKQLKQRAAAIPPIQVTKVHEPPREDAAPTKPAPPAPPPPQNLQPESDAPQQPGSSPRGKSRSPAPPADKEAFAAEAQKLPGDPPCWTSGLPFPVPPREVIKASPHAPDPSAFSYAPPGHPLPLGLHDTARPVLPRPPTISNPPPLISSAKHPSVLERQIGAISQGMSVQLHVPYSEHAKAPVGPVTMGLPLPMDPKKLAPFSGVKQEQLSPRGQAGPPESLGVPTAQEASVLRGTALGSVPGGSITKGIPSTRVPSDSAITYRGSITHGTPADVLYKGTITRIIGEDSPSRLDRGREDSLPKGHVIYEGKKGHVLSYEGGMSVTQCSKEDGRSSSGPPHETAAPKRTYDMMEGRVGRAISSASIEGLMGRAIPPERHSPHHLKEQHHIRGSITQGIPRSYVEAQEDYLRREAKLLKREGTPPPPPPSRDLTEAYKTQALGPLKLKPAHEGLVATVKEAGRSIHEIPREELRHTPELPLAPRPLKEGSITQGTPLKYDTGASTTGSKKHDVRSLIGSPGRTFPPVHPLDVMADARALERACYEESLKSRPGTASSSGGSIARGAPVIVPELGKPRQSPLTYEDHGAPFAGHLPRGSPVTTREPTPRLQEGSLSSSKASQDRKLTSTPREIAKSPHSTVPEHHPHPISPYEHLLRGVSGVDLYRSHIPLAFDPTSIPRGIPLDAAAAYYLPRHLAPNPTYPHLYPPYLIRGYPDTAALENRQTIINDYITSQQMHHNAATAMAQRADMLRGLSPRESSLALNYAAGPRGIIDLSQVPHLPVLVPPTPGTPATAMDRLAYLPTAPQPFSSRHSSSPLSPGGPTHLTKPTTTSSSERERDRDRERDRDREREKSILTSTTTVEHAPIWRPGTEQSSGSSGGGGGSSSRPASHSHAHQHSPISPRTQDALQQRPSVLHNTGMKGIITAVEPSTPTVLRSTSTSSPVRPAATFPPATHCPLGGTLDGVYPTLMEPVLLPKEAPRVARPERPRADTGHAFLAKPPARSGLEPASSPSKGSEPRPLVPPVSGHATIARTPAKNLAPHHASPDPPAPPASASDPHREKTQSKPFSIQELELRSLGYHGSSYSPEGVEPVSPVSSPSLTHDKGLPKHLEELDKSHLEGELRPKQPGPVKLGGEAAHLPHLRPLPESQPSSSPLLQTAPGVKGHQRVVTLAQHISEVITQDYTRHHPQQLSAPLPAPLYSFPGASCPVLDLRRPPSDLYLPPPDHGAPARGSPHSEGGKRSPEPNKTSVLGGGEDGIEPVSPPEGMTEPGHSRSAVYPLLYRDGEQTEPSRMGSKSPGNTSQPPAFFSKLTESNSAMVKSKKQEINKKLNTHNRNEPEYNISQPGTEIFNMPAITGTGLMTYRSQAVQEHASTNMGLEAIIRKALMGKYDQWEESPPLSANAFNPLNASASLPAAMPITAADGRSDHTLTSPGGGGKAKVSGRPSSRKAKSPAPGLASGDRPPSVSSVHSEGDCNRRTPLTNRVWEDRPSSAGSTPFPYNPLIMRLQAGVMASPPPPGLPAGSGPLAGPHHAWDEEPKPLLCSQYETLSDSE

[24] = target: Heat shock protein HSP 90-alpha (Homo sapiens, UniProt P07900); assay: Displacement of GM-FITC from full-length recombinant human Hsp90-alpha after 4 hrs by fluorescence polarization assay
[25] = target: T4, Histone deacetylase 8 (Homo sapiens, UniProt Q9BY41); assay: Inhibition of human HDAC-8 using RHKK(Ac) as substrate by fluorescence assay
T4 sequence (Q9BY41 whole entry): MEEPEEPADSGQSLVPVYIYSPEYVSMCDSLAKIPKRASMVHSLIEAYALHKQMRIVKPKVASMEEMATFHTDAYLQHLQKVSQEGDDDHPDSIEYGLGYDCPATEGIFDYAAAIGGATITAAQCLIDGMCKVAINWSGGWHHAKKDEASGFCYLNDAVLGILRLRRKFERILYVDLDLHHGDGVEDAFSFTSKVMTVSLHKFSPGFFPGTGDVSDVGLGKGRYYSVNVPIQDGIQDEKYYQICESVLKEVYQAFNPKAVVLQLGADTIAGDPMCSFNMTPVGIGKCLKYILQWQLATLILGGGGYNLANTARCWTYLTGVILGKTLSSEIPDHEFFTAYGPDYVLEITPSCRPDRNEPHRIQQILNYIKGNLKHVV

[26] = target: Histone deacetylase 2 (Homo sapiens, UniProt Q92769); assay: Inhibition of human HDAC-2 using RHKK(Ac) as substrate by fluorescence assay
Histone deacetylase 2, sequence (Q92769 whole entry): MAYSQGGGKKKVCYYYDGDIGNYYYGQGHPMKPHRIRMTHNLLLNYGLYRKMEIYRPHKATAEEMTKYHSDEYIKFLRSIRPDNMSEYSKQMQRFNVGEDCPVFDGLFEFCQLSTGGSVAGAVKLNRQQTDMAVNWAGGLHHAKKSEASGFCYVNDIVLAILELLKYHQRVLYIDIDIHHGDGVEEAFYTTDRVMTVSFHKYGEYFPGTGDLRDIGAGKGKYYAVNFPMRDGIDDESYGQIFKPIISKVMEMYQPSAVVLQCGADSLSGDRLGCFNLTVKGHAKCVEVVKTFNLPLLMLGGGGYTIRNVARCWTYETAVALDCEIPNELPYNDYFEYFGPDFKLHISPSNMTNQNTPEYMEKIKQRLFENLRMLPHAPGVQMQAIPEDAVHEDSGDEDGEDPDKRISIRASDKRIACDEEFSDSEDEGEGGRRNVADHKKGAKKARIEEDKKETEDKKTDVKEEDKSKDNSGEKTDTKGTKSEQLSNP

In the case of CCNC(=O)c1noc(-c2cc(C(C)C)c(O)cc2O)c1-c1ccc(CN2CCOCC2)cc1 [LUMINESPIB], the inhibition [1] is reported as “Active”, the TGI [2] is reported as “Active” and the inhibition [3] is reported as “Active”. For the same molecule, the MTD at 2 weeks [4] was 50 mg/kg, the inhibition [5] was “Active” and the remaining at 2 h, 5 µM [6] was 56%. The Activity [7] was “Active”, the inhibition [8] was “Active” and the TGI [9] was “Active”. For the same molecule, the inhibition [10] was “Active”, the Activity [11] was “Active” and the inhibition [12] was “Active”. The inhibition [13] was “Active”, the MTD at 2 weeks [14] was 50 mg/kg and the inhibition [15] was “Active”.
With CC(C)c1cc(-n2nnc(C(=O)NCCCCCCC(=O)NO)c2-c2ccc(CN3CCOCC3)cc2)c(O)cc1O the IC50 [16] was 3.22 µM, the IC50 [17] was 0.012 µM and the IC50 [18] was 3.1 µM. For the same molecule, the IC50 [19] was > 1 µM, the IC50 [20] was 71.5 µM and the IC50 [21] was 1.91 µM. It also gave an IC50 [22] of 1.77 µM, an IC50 [23] of 2.79 µM and an IC50 [24] of 0.031 µM. The IC50 [25] was 0.717 µM and the IC50 [26] was 5.61 µM.
